Screens (PubChem)
Sampled rows, rich in hits. Any-hit rate of the full collection: about 2.2%.
RBBP9 inh: human RBBP9 inhibitors, primary screen, biochemical, fluorescence polarization, FP-Rh probe, HTS; Serine hydrolase RBBP9 (Homo sapiens), O75884; recombinant RBBP9; inhibition, % at 7.94 µM; 220,000 compounds, 0.2% hits;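 active = inhibition above the campaign mean of all tested compounds plus 3 SD, cut at about 14% in these data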;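 also: plate controls were DMSO wells with RBBP9 for no effect and wells lacking RBBP9 protein for full effect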
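Assay system: recombinant human RBBP9; Reagent: Serine-hydrolase probe FP-Rh, 375 nM pre-mixing; Doses: 7.94 µM single dose, 0.794% DMSO; Incubation: 30 min then 45 min, 25 °C; Detection: fluorescence polarization (mP), excitation 525 nm, emission 598 nm; Evaluation: percent inhibition from mP, scaled between DMSO and no-protein wells.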
MCL1-BIM inh: inhibitors of MCL1 binding to BIM-BH3, primary screen, biochemical, fluorescence polarization. 320,000 compounds, 0.68% hits. inhibition, % at 10.9 µM. GST-MCL1 / FITC-Bim-BH3 fluorescence polarization. AID 2057, 2009;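 active = inhibition above the mean inhibition of all tested compounds plus 3 SD, set per campaign, cut at about 40% in these data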;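 also: 0% = DMSO wells and 100% = unlabeled Bim-BH3 peptide control; higher means more loss of mP so more displacement of Bim peptide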
Target sequence (Q07820 whole entry, looked up): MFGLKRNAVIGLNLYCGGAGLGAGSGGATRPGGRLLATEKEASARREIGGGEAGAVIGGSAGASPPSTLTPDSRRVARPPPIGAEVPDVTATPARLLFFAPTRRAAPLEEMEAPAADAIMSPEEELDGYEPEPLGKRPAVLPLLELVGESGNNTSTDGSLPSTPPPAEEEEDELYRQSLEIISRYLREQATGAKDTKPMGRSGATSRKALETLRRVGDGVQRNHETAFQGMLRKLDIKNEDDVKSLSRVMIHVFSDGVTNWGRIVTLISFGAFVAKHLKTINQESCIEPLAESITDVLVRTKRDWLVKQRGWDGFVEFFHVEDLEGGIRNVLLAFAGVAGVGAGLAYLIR
Mcl1 Noxa PPI: Mcl-1/Noxa binding inhibitors, primary screen, biochemical, TR-FRET, 1536-well; Induced myeloid leukemia cell differentiation protein Mcl-1 (Homo sapiens), Q07820; TR-FRET Mcl-1/Noxa peptide binding, 2 h; inhibition, % at 21.7 µM; 220,000 compounds, 1.5% hits; AID 1022, 2008;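 active = compounds that cut the protein-peptide binding signal by more than 50% relative to plate controls in a single-dose test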;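 also: His-tagged Mcl-1 with rhodamine Noxa BH3 peptide and terbium anti-His antibody; 0% = Mcl-1 plus Noxa peptide wells and 100% = peptide-only wells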
EBV gp42 block: Epstein-Barr virus gp42 inhibitors, primary screen, biochemical, uHTS, fluorescence polarization. 220,000 compounds, 0.42% hits. inhibition, % (tested at 21.74 µM). Fluorescence polarization binding assay, mP read-out; in the data active = inhibition above about 50%
Target sequence (Q1HVG2 whole entry, looked up): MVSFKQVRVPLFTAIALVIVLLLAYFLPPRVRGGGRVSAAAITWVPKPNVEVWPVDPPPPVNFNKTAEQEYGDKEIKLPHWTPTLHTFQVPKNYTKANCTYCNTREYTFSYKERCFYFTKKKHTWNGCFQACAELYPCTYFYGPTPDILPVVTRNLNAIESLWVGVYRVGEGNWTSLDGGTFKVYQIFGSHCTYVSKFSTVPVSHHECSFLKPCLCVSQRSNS
Mcl1-Bid inh: Mcl-1/Bid binding inhibitors, primary screen, biochemical, TR-FRET, 1536-well | Induced myeloid leukemia cell differentiation protein Mcl-1 (Homo sapiens), Q07820 | TR-FRET Mcl-1/Bid-Dy647 peptide binding | inhibition, % at 21.7 µM | 220,000 compounds, 0.97% hits;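 active = compounds that cut the binding signal by more than half at the single screening dose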;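 also: His-tagged Mcl-1 with europium anti-His antibody binding Bid BH3 peptide; 0% = Mcl-1 plus peptide wells and 100% = peptide-only wells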
Bim-Mcl-1: inhibitors of Bim peptide binding to Mcl-1, primary screen, biochemical, bead-based flow cytometry, multiplex; 190,000 compounds, 0.1% hits; AID 1009, 2008; inhibition, % at 10 µM; Bim peptide-Mcl-1 binding; in the data active = inhibition above about 40%;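 also: 0% = no compound tracer wells and 100% = peptide blocker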
An asterisk follows results filed as active.

For CCOC(=O)C1CCN(CC(=O)N2CCc3ccccc32)CC1 the results were MCL1-BIM inh 5.
Screening CCCCN1C(=O)N(C)C2NC(=O)NC21 (configuration not stated) returned RBBP9 inh -4, MCL1-BIM inh 4, Mcl1 Noxa PPI -13, EBV gp42 block -24, Mcl1-Bid inh -33 and Bim-Mcl-1 -1.
O=C(/C=C/c1ccnc2ccccc12)c1cccs1 was read as RBBP9 inh 4, MCL1-BIM inh 11, Mcl1 Noxa PPI 10, EBV gp42 block -1, Mcl1-Bid inh -23 and Bim-Mcl-1 -2.
For CN1CCN(S(=O)(=O)c2ccc(NC(=S)NC(=O)c3ccc(Cl)cc3)cc2)CC1 the results were RBBP9 inh -9, Mcl1 Noxa PPI 84*, EBV gp42 block -2, Mcl1-Bid inh 2 and Bim-Mcl-1 -7.
`O=c1cc(NC2CCCCC2)c2ccccc2o1` gave RBBP9 inh 6, MCL1-BIM inh 1, Mcl1 Noxa PPI 12, EBV gp42 block -7, Mcl1-Bid inh -1 and Bim-Mcl-1 -2.
CC(C)n1ncc2c(C(=O)Nc3cccc(C#N)c3)cc(C3CC3)nc21 was read as MCL1-BIM inh -6.
`Cc1ccc2cc(/C=N/NC(=O)c3ccccc3O)c(Cl)nc2c1` gave RBBP9 inh -10, MCL1-BIM inh 8, Mcl1 Noxa PPI 64*, EBV gp42 block -1, Mcl1-Bid inh -7 and Bim-Mcl-1 10.
Screening CC(=O)c1ccc(Oc2ccc(C(C)=O)cc2)cc1 returned RBBP9 inh 2, MCL1-BIM inh 4, Mcl1 Noxa PPI -5, EBV gp42 block -8, Mcl1-Bid inh 99* and Bim-Mcl-1 -4.
`CCCCN1C(=O)N(C)C2C1N(C)C(=O)N2CCCC` (configuration not stated) gave RBBP9 inh -8, MCL1-BIM inh 6, Mcl1 Noxa PPI 63*, EBV gp42 block -9 and Mcl1-Bid inh 2.
For O=[N+]([O-])c1ccc(/C=N/Nc2ccnc3cc(Cl)ccc23)o1 the results were MCL1-BIM inh -56.
COc1cc(/C=N/NC(=O)C2c3ccccc3Oc3ccccc32)ccc1O was read as RBBP9 inh 8, MCL1-BIM inh 3, Mcl1 Noxa PPI 79*, EBV gp42 block -5, Mcl1-Bid inh 10 and Bim-Mcl-1 13.
`CC(C)c1ccc(/C=N/NC(=O)c2ccccc2Cl)cc1` gave RBBP9 inh -9, MCL1-BIM inh -2, Mcl1 Noxa PPI 20, EBV gp42 block -2, Mcl1-Bid inh -3 and Bim-Mcl-1 45*.
Screening COc1cc(CNn2cn[nH]c2=S)cc(Br)c1OCc1ccccc1F returned RBBP9 inh 0, MCL1-BIM inh -10, Mcl1 Noxa PPI 35, EBV gp42 block -4, Mcl1-Bid inh -26 and Bim-Mcl-1 -1.
For Cc1ccc(S(=O)(=O)c2nc(-c3ccccc3)oc2N2CCCC2)cc1 the results were MCL1-BIM inh 29.
Screening Brc1ccc(C2=Nn3c(Cn4nnc5ccccc54)nnc3SC2)cc1 returned RBBP9 inh 9, MCL1-BIM inh 9, Mcl1 Noxa PPI -8, EBV gp42 block -17 and Mcl1-Bid inh -1.
`Cc1onc(-c2ccccc2)c1C(=O)N1CCN(Cc2ccccc2)CC1` gave MCL1-BIM inh 13.
COc1ccc(NC(=O)CSc2nnc(Cn3nnc4ccccc43)n2C)cc1 was read as RBBP9 inh 4, MCL1-BIM inh 0, Mcl1 Noxa PPI -5, EBV gp42 block -21, Mcl1-Bid inh -31 and Bim-Mcl-1 3.
`Cc1ccc(S(=O)(=O)CCNC(=O)Cc2ccccc2)cc1` gave RBBP9 inh -3, MCL1-BIM inh -1, Mcl1 Noxa PPI -2, EBV gp42 block -6, Mcl1-Bid inh 96* and Bim-Mcl-1 -2.
`Oc1ccc(N=Nc2cccc(C(F)(F)F)c2)cc1C=Nc1ccc(N2CCOCC2)cc1` gave RBBP9 inh -4, MCL1-BIM inh 9, Mcl1 Noxa PPI 69*, EBV gp42 block 8, Mcl1-Bid inh 11 and Bim-Mcl-1 3.
`N/C(=N\N=C/c1ccc(Br)cc1)N/N=C\c1ccc(Br)cc1` gave RBBP9 inh 0, MCL1-BIM inh 4, Mcl1 Noxa PPI 8, EBV gp42 block -15, Mcl1-Bid inh -10 and Bim-Mcl-1 40*.
Screening COc1ccc(-n2c(N)c(C(=O)NCc3ccco3)c3nc4ccccc4nc32)cc1 returned RBBP9 inh -2, MCL1-BIM inh -6, Mcl1 Noxa PPI 58*, EBV gp42 block 3, Mcl1-Bid inh -11 and Bim-Mcl-1 3.
COc1ccc(-n2c(=S)[nH]c3cc(C(=O)NCc4ccccc4)ccc3c2=O)c(OC)c1 was read as MCL1-BIM inh 12.
For FC(F)(F)c1ccncc1-c1nnnn1-c1ccc(Cl)cc1 the results were RBBP9 inh 2, MCL1-BIM inh 8, Mcl1 Noxa PPI -9, EBV gp42 block -2 and Mcl1-Bid inh 69*.
`CCN(CC)S(=O)(=O)c1cc(NC(=O)Cc2ccsc2)ccc1C` gave MCL1-BIM inh -17.
Screening CCOc1cnn(Cc2ccccc2)c(=O)c1SCc1ccccc1 returned RBBP9 inh -2, MCL1-BIM inh 0, Mcl1 Noxa PPI 70*, EBV gp42 block -4, Mcl1-Bid inh -25 and Bim-Mcl-1 -3.
`CC(NC(=O)NC1CCCCC1)C(c1cccs1)N1CCN(c2ccccc2)CC1` (configuration not stated) gave RBBP9 inh -3, MCL1-BIM inh 0, Mcl1 Noxa PPI -7, EBV gp42 block 3, Mcl1-Bid inh 92* and Bim-Mcl-1 0.
Cc1cc(SCC(=O)N/N=C/c2ccc(O)cc2O)nc2ccccc12 was read as MCL1-BIM inh 13.
O=C(Nc1ccc([N+](=O)[O-])cc1)Nc1nc(-c2ccc(Cl)s2)cs1 was read as RBBP9 inh -3, MCL1-BIM inh 0, Mcl1 Noxa PPI 82*, EBV gp42 block -5, Mcl1-Bid inh 29 and Bim-Mcl-1 -4.
